# Hits are enriched below; roughly 9.8% of the tested compounds scored in any of these assays.
# WT yeast gro inh: growth inhibition of WT yeast, mitochondrial fusion screen. mitochondrial fusion phenotypic screen, WT strain. inhibition, % at 10 µM. 190,000 compounds, 2.1% hits. AID 1362; in the data active means inhibition above about 58%; tested in S. cerevisiae
# PMI activator: activators of human phosphomannose isomerase; P34949; purified human PMI, coupled resazurin fluorescence, 20 min; stronger effect = higher value; 1 = vehicle control, 0 substrate-free wells; activation factor at 20 µM; 190,000 compounds, 0.005% hits;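 active means activation factor of 2 or more at 20 µM, relative to plate controls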
# Target sequence (P34949 whole entry, looked up): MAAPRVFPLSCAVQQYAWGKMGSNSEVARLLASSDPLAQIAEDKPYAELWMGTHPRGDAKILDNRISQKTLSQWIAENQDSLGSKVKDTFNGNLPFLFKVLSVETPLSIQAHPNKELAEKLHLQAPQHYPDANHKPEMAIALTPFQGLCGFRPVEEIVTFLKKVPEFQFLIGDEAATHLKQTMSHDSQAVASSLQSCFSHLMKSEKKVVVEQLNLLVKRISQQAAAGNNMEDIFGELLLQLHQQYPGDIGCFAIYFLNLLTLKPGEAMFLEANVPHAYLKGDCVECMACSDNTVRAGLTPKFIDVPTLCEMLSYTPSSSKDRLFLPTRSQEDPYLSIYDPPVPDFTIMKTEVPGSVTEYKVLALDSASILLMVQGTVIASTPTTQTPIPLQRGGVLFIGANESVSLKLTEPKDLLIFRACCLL
# Rad51 HR inh: Rad51 (human) homologous recombination inhibition; Q06609; hRad51 DNA strand exchange, fluorescence dequenching; inhibition, % at 10 µM; 200,000 compounds, 0.085% hits; AID 1385;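 active means inhibition above 40% at the single screening dose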
#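 Material: Human Rad51 nucleoprotein filaments preassembled on unlabelled ssDNA | Also added: Labelled 47-mer dsDNA for strand exchange | Dosing: Single dose, 10 µM final compound | Schedule: 30-min compound preincubation and 15-min exchange, both room temperature | Technique: Fluorescence dequenching at 485/520 nm | Measure: Percent inhibition relative to plate controls and blanks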
# L major viab: Leishmania major promastigote growth inhibition; Leishmania major promastigotes, resazurin fluorescence viability; inhibition, % at 10 µM; 200,000 compounds, 9% hits; AID 1063; in the data active means inhibition above about 50%;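 further: promastigotes grown with compound for 44 hours at 28 °C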
# PMI act hi M6P: increases human PMI activity with near-saturating mannose 6-phosphate. coupled PMI enzyme assay, resazurin fluorescence, 20 min; stronger effect = higher value; 1 = untreated enzyme, 0 = substrate-free blank. activation factor at 20 µM. P34949. 190,000 compounds, 0.34% hits;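 active means activation factor of 2 or more at 20 µM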
#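 Material: human phosphomannose isomerase with PGI, G6PDH, diaphorase coupling enzymes / Reagent: Man-6-P substrate 1.0 mM / Dosing: single compound dose of 20 µM, 1% DMSO final / Incubation: enzyme reaction with compound 20 min at room temperature / Signal: resorufin fluorescence (Ex 544/Em 590 nm) from resazurin via diaphorase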
# m-calpain inh: calpain II (pig) inhibition; purified calpain II, fluorogenic peptide substrate, 30 min; inhibition, % at 16 µM; 220,000 compounds, 0.37% hits;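 active means inhibition above about 50%, limit read from the data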
# A number is an active result; – = inactive; · = no result given.
SMILES,WT yeast gro inh,PMI activator,Rad51 HR inh,L major viab,PMI act hi M6P,m-calpain inh
CCOC(=O)C1(CCOc2ccccc2)CCN(Cc2nccn2CC)CC1,–,–,–,–,–,–
CCCc1cc(=O)n2c([nH]c3ccccc32)c1C#N,–,–,–,–,–,–
CCN(Cc1ccccc1)C(=O)C1CCN(Cc2sccc2C)CC1,–,–,·,–,–,–
OCC1(Cc2ccccc2)CCCN(Cc2c[nH]c3ccccc23)C1 (stereo not drawn),–,–,–,–,–,–
O=S(=O)(/C(=C/c1ccc(C(F)(F)F)cc1)c1nc2ccccc2[nH]1)c1ccccc1,–,–,–,100.4,–,–
CCCSc1ccc(C(=O)Nc2ccc(Cl)cc2)cn1,–,–,–,–,–,–
O=C(Nc1ccc(O)c2c(=O)cc(-c3cccc(Cl)c3)oc12)c1ccccc1Cl,·,·,–,·,·,–
O=C(OCCN=C1NS(=O)(=O)c2ccccc21)c1ccco1,–,–,–,–,–,–
COc1ccc(CCNc2ccc(S(=O)(=O)N3CCCC3)cc2[N+](=O)[O-])cc1,–,–,·,–,–,–
O=C(c1ccc(S(=O)(=O)c2ccccc2Cl)c([N+](=O)[O-])c1)N1CCCCCC1,–,–,–,98,–,–
Cc1cc(C)cc(OC(=O)C23CCC(C)(C(=O)O2)C3(C)C)c1 (stereo not drawn),–,–,·,–,–,–
CCOC(=O)C1CCCN(/C=C2\SC(=S)N(CC)C2=O)C1 (stereo not drawn),·,·,·,·,·,–
O=C(NC12CC3CC(CC(C3)C1)C2)c1ccccc1O,–,–,–,50,–,–
Cc1cc(C)nc(NC(=O)c2ccc([N+](=O)[O-])o2)n1,–,–,–,56,–,–
COc1ccc2nc(C)cc(SCC(=O)N/N=C/c3ccccc3)c2c1,–,–,–,–,–,–
COC(=O)c1ccc(NC(=O)CN(Cc2ccc(Cl)cc2)S(C)(=O)=O)cc1,–,–,–,100,–,–
CC1CCCCC1NC(=O)CCCn1c(=S)[nH]c2ccccc2c1=O (stereo not drawn),–,–,–,–,–,–
O=C(O)CCC(=O)NCC(=O)c1ccc(F)cc1,·,·,–,·,·,–
CCOc1ccccc1NC(=O)c1ccc(Cl)c(NC(=O)CC(c2ccccc2)c2ccccc2)c1,–,–,–,70.2,–,–
CCOC(=O)C1(Cc2ccc(Cl)cc2)CCN(Cc2ccon2)CC1,–,–,–,95,–,–
Cc1cccc(NC(=O)C2C(c3ccccc3)C2(Cl)Cl)c1 (stereo not drawn),63.6,–,–,–,–,–
CCOC(=O)C1CCN(C(=O)c2ccccc2NC(=O)c2ccc(Cl)cc2)CC1,–,–,–,–,–,–
CCCSc1nnc(-c2cccc(S(=O)(=O)N(C)C)c2)n1-c1cc(OC)ccc1OC,–,–,–,53,–,–
COc1ccccc1Oc1nc([N+](=O)[O-])nn1CC(N)=O,–,–,–,–,–,–
Cc1nc([N+](=O)[O-])c(Br)n1CC(=O)c1ccccc1,–,–,–,96,–,–
SMILES,WT yeast gro inh,PMI activator,Rad51 HR inh,L major viab,PMI act hi M6P,m-calpain inh
Nc1ccc(-c2nc3nc(N)nc(N)c3nc2-c2ccc(N)cc2)cc1,·,·,–,·,·,–
O=C(O)c1ccc(N2C(=O)CC(N3C(=O)/C(=C/c4ccc(Cl)cc4)SC3=S)C2=O)cc1 (stereo not drawn),·,·,–,·,·,–
C/C(=N\NC(=O)C(=O)Nc1cc(Cl)ccc1Cl)c1ccncc1,–,–,–,–,–,–
O=C(CCCCn1c(=O)[nH]c2ccccc2c1=O)N1CCN(c2cccc(C(F)(F)F)c2)CC1,–,–,–,82,–,–
N#Cc1ccc(C(=O)Nc2nnc(-c3cccs3)o2)cc1,–,–,·,98,–,–
CN1CCN(Cc2ccc(Sc3ccc(Cl)cc3)c([N+](=O)[O-])c2)CC1,86,–,–,100,–,–
Cc1c(NS(=O)(=O)c2cc(NC(=O)CCN3CCCC(C)C3)ccc2Cl)c(=O)n(-c2ccccc2)n1C (stereo not drawn),–,–,–,–,–,–
C=C1c2cc(OC)ccc2NC(=O)N1CC,–,–,–,–,2,–
CCOC(=O)C1=C(C)N=c2s/c(=C\c3ccc(OC(C)=O)c(OCC)c3)c(=O)n2C1/C=C/c1ccccc1 (stereo not drawn),–,–,–,–,–,–
CCOC(=O)c1cnc(-c2ccccc2)nc1-c1ccccc1,65,–,–,–,–,–
